Results: ChEMBL document CHEMBL4304782, “Antioxidant, Anti-inflammatory, and Neuroprotective Effects of Novel Vinyl Sulfonate Compounds as Nrf2 Activator” (ACS Med Chem Lett, 2019)
The source made the active and inactive calls. No cut-off for these calls is given here.

Columns and labels:
Mus musculus [1] = test: (§1) Anti-parkinson's activity in MPTP-induced C57Bl/6 mouse model of Parkinson's disease assessed as abnormal movement at 20 mg/kg, po administered for 3 consecutive days prior and subsequent to MPTP administration (four injections of MPTP, 2 h intervals, 20 mg/kg, i.p. injection by coat hanger test; type: functional, organism-based
Outline: (§2)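 Mice dosed 20 mg/kg p.o. (or vehicle) for 3 consecutive days before and after MPTP (four i.p. injections, 20 mg/kg, 2 h apart); vertical grid test (turning, descent, total time) and coat-hanger scoring; n = 10–12 per group; mean ± SEM; one-way ANOVA with Tukey's test.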

[2] = biological target: T1, Nuclear factor erythroid 2-related factor 2 (Mus musculus) (UniProt Q60795); test: Activation of Nrf2 in mouse BV-2 cells assessed as upregulation of HO-1 mRNA expression at 1 to 10 uM incubated for 3 hrs by RT-qPCR analysis relative to control; type: cell-based
T1 sequence (whole entry): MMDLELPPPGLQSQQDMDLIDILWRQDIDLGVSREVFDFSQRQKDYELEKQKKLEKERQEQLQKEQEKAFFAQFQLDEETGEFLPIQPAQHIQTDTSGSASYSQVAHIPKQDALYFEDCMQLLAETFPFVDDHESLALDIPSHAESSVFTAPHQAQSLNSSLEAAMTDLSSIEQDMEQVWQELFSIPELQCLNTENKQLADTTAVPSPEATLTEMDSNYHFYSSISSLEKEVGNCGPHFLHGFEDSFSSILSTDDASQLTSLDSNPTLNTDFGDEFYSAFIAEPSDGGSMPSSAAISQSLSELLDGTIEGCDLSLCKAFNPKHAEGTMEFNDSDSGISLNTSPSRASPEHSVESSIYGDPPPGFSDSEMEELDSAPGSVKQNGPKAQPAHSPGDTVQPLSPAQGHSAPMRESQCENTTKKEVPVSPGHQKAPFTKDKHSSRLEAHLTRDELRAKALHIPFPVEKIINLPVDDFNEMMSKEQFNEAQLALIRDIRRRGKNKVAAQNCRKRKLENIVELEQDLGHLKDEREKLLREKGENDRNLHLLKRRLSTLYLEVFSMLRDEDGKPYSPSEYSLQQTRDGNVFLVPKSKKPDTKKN
Outline: (§3)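 BV-2 cells exposed to a range of concentrations for 3 h; HO-1, GCLM and GCLC mRNA quantified by RT-qPCR, normalized to β-actin; at least duplicate cultures, fold of untreated control ± SEM; paired t test.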

[3] = biological target: T1, Nuclear factor erythroid 2-related factor 2 (Mus musculus); test: Activation of Nrf2 in mouse BV-2 cells assessed as upregulation of GCLM mRNA expression at 1 to 10 uM incubated for 3 hrs by RT-qPCR analysis relative to control; type: cell-based; outline: as §3
BV-2 [4] = test: Antiinflammatory activity in mouse BV2 cells assessed as reduction in LPS-induced iNOS level at 1 to 10 uM incubated for 6 hrs followed by LPS stimulation for 12 hrs by Western blot analysis; type: functional, cell-based
Outline: (§4)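 BV-2 cells pretreated with compound 6 h, then stimulated with 1 μg/mL LPS for 12 h; protein and mRNA levels quantified relative to LPS-stimulated control; mean ± SD (n = 3); paired t test.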

[5] = biological target: T2, Nuclear factor erythroid 2-related factor 2 (Homo sapiens) (UniProt Q16236); test: Activation of Nrf2 in human SH-SY5Y cells assessed as increase in GCLM level incubated for 6 to 24 hrs by Western blot analysis; type: cell-based
T2 sequence (whole entry): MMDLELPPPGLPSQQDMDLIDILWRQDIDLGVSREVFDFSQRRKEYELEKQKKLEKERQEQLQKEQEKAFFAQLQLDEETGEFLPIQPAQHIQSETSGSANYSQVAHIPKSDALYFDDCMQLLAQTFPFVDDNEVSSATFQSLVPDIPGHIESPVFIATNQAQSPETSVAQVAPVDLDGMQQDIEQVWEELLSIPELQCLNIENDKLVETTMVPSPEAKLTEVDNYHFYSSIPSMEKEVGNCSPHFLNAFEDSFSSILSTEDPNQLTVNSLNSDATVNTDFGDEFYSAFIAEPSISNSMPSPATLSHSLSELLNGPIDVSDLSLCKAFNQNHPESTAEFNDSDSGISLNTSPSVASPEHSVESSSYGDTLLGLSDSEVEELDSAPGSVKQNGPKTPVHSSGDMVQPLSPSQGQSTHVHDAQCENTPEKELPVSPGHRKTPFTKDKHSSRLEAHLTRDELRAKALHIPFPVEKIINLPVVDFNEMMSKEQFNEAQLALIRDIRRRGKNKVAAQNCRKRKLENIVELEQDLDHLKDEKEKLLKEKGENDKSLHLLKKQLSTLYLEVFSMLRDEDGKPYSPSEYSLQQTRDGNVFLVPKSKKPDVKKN
Outline: (§5)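 SH-SY5Y neuroblastoma cells treated for 6 or 24 h, then harvested; NQO1, GCLM, GCLC protein by Western blot with β-actin loading control; at least duplicate cultures, averaged, fold of untreated control ± SEM; paired t test.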

[6] = biological target: T2, Nuclear factor erythroid 2-related factor 2 (Homo sapiens); test: Activation of Nrf2 in human SH-SY5Y cells assessed as increase in GCLM level at 0.3 to 3 uM incubated for 6 to 24 hrs by Western blot analysis relative to control; type: cell-based; outline: as §5
BV-2 [7] = test: Antiinflammatory activity in mouse BV2 cells assessed as reduction in LPS-induced iNOS expression at 3 to 10 uM incubated for 6 hrs followed by LPS stimulation for 12 hrs by RT-qPCR analysis; type: functional, cell-based; outline: as §4
[8] = biological target: T2, Nuclear factor erythroid 2-related factor 2 (Homo sapiens); test: Activation of Nrf2 in human SH-SY5Y cells assessed as increase in GCLC level incubated for 6 to 24 hrs by Western blot analysis; type: cell-based; outline: as §5
[9] = Cytotoxicity against mouse BV2 cells assessed as cell viability at 3 uM incubated for 6 hrs by CCK-8 assay relative to control; type: cell-based, BV-2; conditions: read-out: Activity
Outline: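 BV-2 cells exposed to compound for 6 h, then viability measured; percent survival reported.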

BV-2 [10] = test: Antiinflammatory activity in mouse BV2 cells assessed as reduction in LPS-induced NO production at 1 to 10 uM incubated for 24 hrs by ELISA; type: functional, cell-based
Outline: (§6)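 BV-2 cells given compound together with 1 μg/mL LPS for 24 h; mediator levels expressed relative to LPS-stimulated control ± SEM; at least duplicate cultures; paired t test.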

BV-2 [11] = test: Antiinflammatory activity in mouse BV2 cells assessed as reduction in LPS-induced IL-6 production incubated for 24 hrs by ELISA; type: functional, cell-based; outline: as §6
[12] = biological target: T1, Nuclear factor erythroid 2-related factor 2 (Mus musculus); test: Activation of Nrf2 in mouse BV-2 cells assessed as increase in total Nrf2 level by Western blot analysis; type: cell-based
Outline: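 BV-2 microglia treated 0.3–10 μM; Nrf2 measured by Western blot in nuclear extracts and whole-cell lysates; at least duplicate cultures, averaged, expressed as fold of untreated control ± SEM; paired t test.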

Mus musculus [13] = test: Protection against MPTP-induced DAergic neurotoxicity in C57BL/6 mouse model of Parkinson's disease assessed as reduction in SNpc microglial activation by measuring Iba1 fluorescent intensity at 20 mg/kg/day, administered for 7 consecutive days by TH/Iba1 double immunostaining-based assay; type: functional, organism-based; conditions: in the assay text read “administered for 3 consecutive days” for “administered for 7 consecutive days”
Outline: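 Double immunofluorescence for TH and Iba-1 on coronal substantia nigra sections 10 days after i.p. MPTP; relative Iba-1 intensity compared, n = 9 per group; mean ± SEM; one-way ANOVA with Tukey's test.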

[14] = biological target: T1, Nuclear factor erythroid 2-related factor 2 (Mus musculus); test: Activation of Nrf2 in mouse BV-2 cells assessed as increase in GCLM level at 0.3 to 10 uM incubated for 12 hrs by Western blot analysis relative to control; type: cell-based
Outline: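 BV-2 cells treated for 12 h; HO-1, GCLM, GCLC protein by Western blot, normalized to β-actin; at least duplicate cultures, fold induction over untreated control ± SEM; paired t test.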

BV-2 [15] = test: Antiinflammatory activity in mouse BV2 cells assessed as reduction in LPS-induced TNF-alpha production incubated for 24 hrs by ELISA; type: functional, cell-based; outline: as §6
[16] = biological target: T2, Nuclear factor erythroid 2-related factor 2 (Homo sapiens); test: Activation of Nrf2 in human SH-SY5Y cells assessed as increase in GCLC level at 0.3 to 3 uM incubated for 6 to 24 hrs by Western blot analysis relative to control; type: cell-based; outline: as §5
Mus musculus [17] = test: as §1, with “restoration of descent time” for “abnormal movement”, “vertical grid” for “coat hanger”; type: functional, organism-based; outline: as §2
Mus musculus [18] = test: Protection against MPTP-induced DAergic neurotoxicity in C57B/6 mouse model of Parkinson's disease assessed as restoration of TH-positive neurons cell density in SN at 20 mg/kg, po observed after 7 days by microscopic analysis; type: functional, organism-based
Outline: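 MPTP mouse model with 20 mg/kg oral dosing; striatal and substantia nigra sections collected 7 days later and stained for tyrosine hydroxylase; striatal TH density and nigral TH-positive neuron counts; mean ± SEM; one-way ANOVA with Tukey's test.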

- fold change (FC) [2]: 10.7
- fold change (FC) [3]: 5.3
- Activity [5]: Dose-dependent effect
- fold change (FC) [6]: 2.9
- Activity [8]: Dose-dependent effect
- Activity [12]: Dose-dependent effect
- fold change (FC) [14]: 5.6
- fold change (FC) [16]: 1.5
Structure (SMILES): COc1ccccc1OS(=O)(=O)/C=C/c1ccccc1Cl
- Activity (Mus musculus [1]): Active
- Activity (BV-2 [4]): Active
- Activity (BV-2 [7]): Active
- viability at 6 h, 3 µM [9]: 97.6%
- Activity (BV-2 [10]): Active
- Activity (BV-2 [11]): Dose-dependent effect
- Activity (Mus musculus [13]): Active
- Activity (BV-2 [15]): Dose-dependent effect
- Activity (Mus musculus [17]): Active
- Activity (Mus musculus [18]): Active
